Measurements from ChEMBL document CHEMBL3616466, “Pyrazolo[3,4-h]quinolines promising photosensitizing agents in the treatment of cancer” (Eur J Med Chem, 2015).
Activity calls are given as the source filed them. No cut-off for these calls is given here.

Experiments:
A549 [1] = experiment: Cytotoxicity against human A549 cells assessed as growth inhibition after 72 hrs by MTT assay; format: functional; settings: A549, 72 h
In short: (§1)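 Cells (5 × 10³ per well) pre-incubated 24 h at 37 °C, 5% CO₂, then exposed in the dark to serial concentrations diluted from DMSO stock into complete medium for 72 h at 37 °C. Viability read by MTT; GI50 derived. LoVo in Ham's F-12, MCF-7 and A-549 in DMEM, all with 10% FBS and penicillin/streptomycin.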

LoVo [2] = experiment: Photocytotoxicity against human LoVo cells assessed as growth inhibition at 3.75 J/cm'2 irradiation for 30 mins followed by drug treated for 72 hrs by MTT assay; format: functional; settings: light or radiation study
In short: (§2)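 Cells seeded at 5 × 10³ per well and pre-incubated 24 h. Drug dilutions in HBSS (pH 7.2, from DMSO stock) added for 30 min at 37 °C, then UV-A irradiation at the stated dose. Drug solution then replaced with culture medium and plates incubated 72 h. Viability by MTT; GI50 from concentration series.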

MCF7 [3] = experiment: Photocytotoxicity against human MCF7 cells assessed as growth inhibition at 3.75 J/cm'2 irradiation for 30 mins followed by drug treated for 72 hrs by MTT assay; format: functional; settings: MCF7, light or radiation study; in short: as §2
Jurkat [4] = experiment: Photocytotoxicity against human Jurkat cells assessed as growth inhibition at 1.25 J/cm'2 irradiation for 30 mins followed by drug treated for 72 hrs by MTT assay; format: functional; settings: light or radiation study; in short: as §2
MCF7 [5] = experiment: Photocytotoxicity against human MCF7 cells assessed as growth inhibition at 2.5 J/cm'2 irradiation for 30 mins followed by drug treated for 72 hrs by MTT assay; format: functional; settings: MCF7, light or radiation study; in short: as §2
HL-60 [6] = experiment: Photocytotoxicity against human HL60 cells assessed as growth inhibition at 2.5 J/cm'2 irradiation for 30 mins followed by drug treated for 72 hrs by MTT assay; format: functional; settings: HL-60, light or radiation study; in short: as §2
A549 [7] = experiment: Photocytotoxicity against human A549 cells assessed as growth inhibition at 2.5 J/cm'2 irradiation for 30 mins followed by drug treated for 72 hrs by MTT assay; format: functional; settings: A549, light or radiation study; in short: as §2
HL-60 [8] = experiment: Cytotoxicity against human HL60 cells assessed as growth inhibition after 72 hrs by MTT assay; format: functional; settings: HL-60, 72 h
MCF7 [9] = experiment: Cytotoxicity against human MCF7 cells assessed as growth inhibition after 72 hrs by MTT assay; format: functional; settings: MCF7, 72 h; in short: as §1
Jurkat [10] = experiment: Cytotoxicity against human Jurkat cells assessed as growth inhibition after 72 hrs by MTT assay; format: functional
LoVo [11] = experiment: Cytotoxicity against human LoVo cells assessed as growth inhibition after 72 hrs by MTT assay; format: functional; in short: as §1
HL-60 [12] = experiment: Photocytotoxicity against human HL60 cells assessed as growth inhibition at 1.25 J/cm'2 irradiation for 30 mins followed by drug treated for 72 hrs by MTT assay; format: functional; settings: HL-60, light or radiation study; in short: as §2
A549 [13] = experiment: Photocytotoxicity against human A549 cells assessed as growth inhibition at 3.75 J/cm'2 irradiation for 30 mins followed by drug treated for 72 hrs by MTT assay; format: functional; settings: A549, light or radiation study; in short: as §2
LoVo [14] = experiment: Photocytotoxicity against human LoVo cells assessed as growth inhibition at 2.5 J/cm'2 irradiation for 30 mins followed by drug treated for 72 hrs by MTT assay; format: functional; settings: light or radiation study; in short: as §2
Jurkat [15] = experiment: Photocytotoxicity against human Jurkat cells assessed as growth inhibition at 2.5 J/cm'2 irradiation for 30 mins followed by drug treated for 72 hrs by MTT assay; format: functional; settings: light or radiation study; in short: as §2
Escherichia coli = experiment: Induction of DNA damage in Escherichia coli pBR322 DNA measured at 7.5 J/cm'2 UV-A irradiation by neutral agarose electrophoresis
In short: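 pBR322 plasmid (100 ng) in 10 mM phosphate buffer pH 7.2 irradiated at 7.5 J/cm² UV-A with compound at a compound/DNA ratio of 3/1. Aliquots incubated at 37 °C with Fpg or Endo III. Run on 1% agarose in TAE at 70 V for 4 h; supercoiled, open circular and linear bands quantified.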

Jurkat [16] = experiment: Induction of lipid peroxidation in human Jurkat cells at 2 uM measured 24 hrs post 2.5 J/cm'2 irradiation by TBA assay; format: functional, cell-based
In short: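 TBA test for TBARS performed on supernatant medium and on cell lysates 24 h post-irradiation. Mean ± SEM of three experiments.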

A549 [17] = experiment: Photocytotoxicity against human A549 cells assessed as inhibition of colony formation at 2.5 J/cm'2 irradiation after 1 to 2 weeks using crystal violet staining by optical microscopy; format: functional, cell-based
In short: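 A-549 cells (10 × 10³) plated in dishes. After 24 h, irradiated at 2.5 J/cm² with compound at varying concentrations. Medium replaced, then cultured 1–2 weeks with medium changes every 2–3 days. Stained with crystal violet; colonies of ≥50 cells counted visually. Expressed as % of untreated cells; mean ± SEM of three experiments.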

Jurkat [18] = experiment: Induction of apoptosis in human Jurkat cells assessed as ROS production at 1 to 2 uM using HE and DCFDA staining measured 24 hrs post 2.5 J/cm'2 irradiation by FACS assay; format: functional, cell-based
Jurkat [19] = experiment: Induction of apoptosis in human Jurkat cells assessed as lysosome death at 1 to 2 uM using acridine orange staining measured 24 hrs post 2.5 J/cm'2 irradiation by flow cytometry; format: functional, cell-based
Jurkat [20] = experiment: Photocytotoxicity against human Jurkat cells assessed as cell survival at 0.5 uM measured 72 hrs post 2.5 J/cm'2 irradiation by MTT assay in presence of lipophilic scavengers; format: functional, cell-based
In short: (§3)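 Jurkat cells irradiated at 2.5 J/cm² with compound in HBSS together with a scavenger: vitamin E 60 µM, NaN₃ 10 mM, DABCO 1 mM, GSH 1 mM, DMTU 1 mM or mannitol 10 mM. Medium replaced after irradiation; viability by MTT 72 h later.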

Jurkat [21] = experiment: Induction of apoptosis in human Jurkat cells assessed as reduction in alive cells using Annexin-V and propidium iodide staining at 1 to 2 uM measured 24 hrs post 2.5 J/cm'2 irradiation by flow cytometry analysis; format: functional, cell-based
In short: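 Jurkat cells irradiated (2.5 J/cm²) with compound at 1 or 2 µM. After 24 h, co-stained with Annexin V-FITC and PI and analysed by flow cytometry (excitation 488 nm; emission 525 and 585 nm). Mean of three independent experiments.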

Jurkat [22] = experiment: Induction of apoptosis in human Jurkat cells assessed as increase in cleaved caspase 3 level at 1 uM measured 24 hrs post 2.5 J/cm'2 irradiation by Western blot analysis; format: functional, cell-based
In short: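 Jurkat cells irradiated (2.5 J/cm²) with compound at 1 µM. At 24 h, cells washed in cold PBS and lysed on ice for 20 min. 20 µg protein run on 8–16% gradient gels and transferred to nitrocellulose. Probed with rabbit anti-caspase-3 and β-actin (1:1000, 2 h), then peroxidase anti-rabbit IgG; ECL detection.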

Jurkat [23] = experiment: Induction of apoptosis in human Jurkat cells assessed as reduction in mitochondrial potential at 1 to 2 uM using JC-1 staining measured 24 hrs post 2.5 J/cm'2 irradiation by FACS assay; format: functional, cell-based
In short: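 At 24 h after 2.5 J/cm² irradiation with compound at 1 or 2 µM, Jurkat cells were pelleted and resuspended in HBSS with 1 µM JC-1. After 10 min at 37 °C, fluorescence read at 530 and 590 nm by flow cytometry. Mean ± SEM, n=3.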

Jurkat [24] = experiment: Photocytotoxicity against human Jurkat cells assessed as reduction of cell survival at 0.5 uM measured 72 hrs post 2.5 J/cm'2 irradiation by MTT assay in the presence of vitamin E, NaN3, DABCO, DMTU and MANN; format: functional, cell-based; in short: as §3

SMILES | GI50 (A549 [1]) | GI50 (LoVo [2]) | GI50 (MCF7 [3]) | GI50 (Jurkat [4]) | GI50 (MCF7 [5]) | GI50 (HL-60 [6]) | GI50 (A549 [7]) | GI50 (HL-60 [8]) | GI50 (MCF7 [9]) | GI50 (Jurkat [10]) | GI50 (LoVo [11]) | GI50 (HL-60 [12]) | GI50 (A549 [13]) | GI50 (LoVo [14]) | GI50 (Jurkat [15]) | Activity (Escherichia coli) | Activity (Jurkat [16]) | Activity (A549 [17]) | Activity (Jurkat [18]) | Activity (Jurkat [19]) | further results
O=c1[nH]c2c(cc1S(=O)(=O)c1ccccc1)CCc1c-2cnn1-c1ccccc1 | 10.8 µM | > 20 µM | > 20 µM | > 20 µM | > 20 µM | > 20 µM | > 20 µM | > 20 µM | 11.5 µM | 20 µM | > 20 µM | > 20 µM | 14.1 µM | > 20 µM | > 20 µM | – | – | – | – | – | –
COc1nc2c(cc1S(=O)(=O)c1ccccc1)CCc1c-2cnn1-c1ccc(Cl)cc1 | > 20 µM | 0.73 µM | 1.69 µM | 0.72 µM | 7.09 µM | 0.48 µM | 5.28 µM | > 20 µM | > 20 µM | 11.3 µM | > 20 µM | 4.03 µM | 1.49 µM | 5.53 µM | 0.43 µM | inactive | Active | Dose-dependent effect | inactive | inactive | Activity (Jurkat [20]): inactive; Activity (Jurkat [21]): Active; Activity (Jurkat [22]): inactive; Activity (Jurkat [23]): Active
COc1ccc(-n2ncc3c2CCc2cc(S(=O)(=O)c4ccccc4)c(OC)nc2-3)cc1 | > 20 µM | 0.53 µM | 1.18 µM | 1.15 µM | 2.53 µM | 0.72 µM | 4.02 µM | > 20 µM | > 20 µM | 12.5 µM | > 20 µM | 5.29 µM | 1.52 µM | 3.56 µM | 0.64 µM | inactive | Active | Dose-dependent effect | inactive | inactive | Activity (Jurkat [20]): inactive; Activity (Jurkat [24]): inactive; Activity (Jurkat [21]): Active; Activity (Jurkat [22]): inactive; Activity (Jurkat [23]): Active
COc1nc2c(cc1S(=O)(=O)c1ccccc1)CCc1c-2cnn1-c1ccccc1 | > 20 µM | 1.1 µM | 1.84 µM | 3.65 µM | 2.47 µM | 0.79 µM | 7.56 µM | > 20 µM | > 20 µM | 12.1 µM | > 20 µM | 2.83 µM | 2.89 µM | 3.14 µM | 0.71 µM | – | – | – | – | – | –
